# Data: ChEMBL document CHEMBL1153264, “(1,2,3-Triazol-4-yl)benzenamines: synthesis and activity against VEGF receptors 1 and 2” (Bioorg Med Chem Lett, 2009)
# Active and inactive are the calls of the source. No cut-off for these calls is given here.
# Key:
# [1] = biological target: Serine/threonine-protein kinase PLK1 (Homo sapiens) (UniProt P53350); test: Inhibition of Plk1 at 10 uM
# [2] = biological target: Aurora kinase B (Homo sapiens) (UniProt Q96GD4); test: Inhibition of Aurora B at 10 uM
# Chain of Aurora kinase B (Homo sapiens) (Q96GD4 whole entry): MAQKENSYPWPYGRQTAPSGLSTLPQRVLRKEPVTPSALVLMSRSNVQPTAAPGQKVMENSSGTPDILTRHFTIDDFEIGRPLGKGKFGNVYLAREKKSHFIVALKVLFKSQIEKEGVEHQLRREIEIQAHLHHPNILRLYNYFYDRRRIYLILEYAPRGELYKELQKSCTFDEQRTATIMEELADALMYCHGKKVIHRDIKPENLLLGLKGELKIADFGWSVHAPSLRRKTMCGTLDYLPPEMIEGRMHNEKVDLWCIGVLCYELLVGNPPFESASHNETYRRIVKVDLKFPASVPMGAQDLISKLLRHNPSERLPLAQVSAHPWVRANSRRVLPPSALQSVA
# [3] = biological target: T1, Vascular endothelial growth factor receptor 2 (Homo sapiens, UniProt P35968); test: Inhibition of VEGF-induced phosphorylation of VEGFR2 by cell-based ELISA
# [4] = biological target: Fibroblast growth factor receptor 1 (Homo sapiens) (UniProt P11362); test: Inhibition of FGFR1 at 10 uM
# Chain of Fibroblast growth factor receptor 1 (Homo sapiens) (P11362 22-822 limits assumed): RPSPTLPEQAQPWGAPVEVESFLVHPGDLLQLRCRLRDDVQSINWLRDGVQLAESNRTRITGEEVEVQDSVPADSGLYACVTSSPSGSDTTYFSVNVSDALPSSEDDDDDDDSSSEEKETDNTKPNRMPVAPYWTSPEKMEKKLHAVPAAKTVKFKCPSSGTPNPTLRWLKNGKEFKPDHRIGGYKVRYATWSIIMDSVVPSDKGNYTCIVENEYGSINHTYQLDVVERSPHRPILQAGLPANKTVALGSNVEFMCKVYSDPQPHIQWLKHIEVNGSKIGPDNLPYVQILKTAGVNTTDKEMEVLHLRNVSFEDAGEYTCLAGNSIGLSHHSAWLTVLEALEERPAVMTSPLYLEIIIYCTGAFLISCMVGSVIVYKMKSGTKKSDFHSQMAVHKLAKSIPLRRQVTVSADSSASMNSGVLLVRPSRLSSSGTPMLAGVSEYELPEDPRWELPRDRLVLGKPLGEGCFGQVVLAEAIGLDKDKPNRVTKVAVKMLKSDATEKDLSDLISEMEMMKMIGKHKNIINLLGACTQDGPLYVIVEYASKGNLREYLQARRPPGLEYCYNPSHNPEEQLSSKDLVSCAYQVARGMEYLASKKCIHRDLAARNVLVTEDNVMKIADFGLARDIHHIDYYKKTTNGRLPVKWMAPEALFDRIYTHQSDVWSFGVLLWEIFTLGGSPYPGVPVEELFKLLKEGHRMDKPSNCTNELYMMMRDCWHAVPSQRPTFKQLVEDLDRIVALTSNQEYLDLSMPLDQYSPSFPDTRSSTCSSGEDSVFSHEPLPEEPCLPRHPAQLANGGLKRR
# [5] = biological target: Receptor tyrosine-protein kinase erbB-2 (Homo sapiens) (UniProt P04626); test: Inhibition of ErbB2 at 10 uM
# Chain of Receptor tyrosine-protein kinase erbB-2 (Homo sapiens) (P04626 whole entry): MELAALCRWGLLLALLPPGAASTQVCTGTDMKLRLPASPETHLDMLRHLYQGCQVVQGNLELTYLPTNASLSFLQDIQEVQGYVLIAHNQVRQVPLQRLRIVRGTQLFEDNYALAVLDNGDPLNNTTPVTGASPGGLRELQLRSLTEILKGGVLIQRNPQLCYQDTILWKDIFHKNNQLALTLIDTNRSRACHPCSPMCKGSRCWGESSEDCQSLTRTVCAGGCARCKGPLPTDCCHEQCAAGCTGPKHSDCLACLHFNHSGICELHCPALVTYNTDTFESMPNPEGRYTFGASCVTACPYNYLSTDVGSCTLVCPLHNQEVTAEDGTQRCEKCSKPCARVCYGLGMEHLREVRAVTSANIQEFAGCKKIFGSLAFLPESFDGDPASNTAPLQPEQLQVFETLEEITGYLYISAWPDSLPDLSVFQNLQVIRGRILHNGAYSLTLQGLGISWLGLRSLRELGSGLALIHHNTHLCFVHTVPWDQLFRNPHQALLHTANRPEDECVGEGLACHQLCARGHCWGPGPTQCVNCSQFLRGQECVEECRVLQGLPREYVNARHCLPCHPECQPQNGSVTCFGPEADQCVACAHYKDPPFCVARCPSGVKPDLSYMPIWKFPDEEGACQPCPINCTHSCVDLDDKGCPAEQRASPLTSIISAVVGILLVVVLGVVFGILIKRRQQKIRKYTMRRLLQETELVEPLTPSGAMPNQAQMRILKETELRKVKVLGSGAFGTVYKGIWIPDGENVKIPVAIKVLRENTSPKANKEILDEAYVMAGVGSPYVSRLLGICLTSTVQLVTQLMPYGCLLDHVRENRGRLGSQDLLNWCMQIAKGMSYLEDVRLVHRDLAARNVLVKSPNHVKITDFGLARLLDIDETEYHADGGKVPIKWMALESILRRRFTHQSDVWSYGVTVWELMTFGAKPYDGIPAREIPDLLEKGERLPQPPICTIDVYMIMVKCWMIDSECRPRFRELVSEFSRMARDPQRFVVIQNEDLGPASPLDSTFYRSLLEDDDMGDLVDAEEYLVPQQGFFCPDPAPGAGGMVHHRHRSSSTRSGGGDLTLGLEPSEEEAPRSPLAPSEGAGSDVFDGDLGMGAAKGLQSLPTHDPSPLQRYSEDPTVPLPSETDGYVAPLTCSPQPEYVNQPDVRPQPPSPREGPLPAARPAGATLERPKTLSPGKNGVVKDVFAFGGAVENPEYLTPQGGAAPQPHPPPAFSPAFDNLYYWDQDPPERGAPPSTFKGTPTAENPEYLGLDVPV
# [6] = biological target: Glycogen synthase kinase-3 beta (Homo sapiens) (UniProt P49841); test: Inhibition of GSK3-beta at 10 uM
# Chain of Glycogen synthase kinase-3 beta (Homo sapiens) (P49841 whole entry, looked up): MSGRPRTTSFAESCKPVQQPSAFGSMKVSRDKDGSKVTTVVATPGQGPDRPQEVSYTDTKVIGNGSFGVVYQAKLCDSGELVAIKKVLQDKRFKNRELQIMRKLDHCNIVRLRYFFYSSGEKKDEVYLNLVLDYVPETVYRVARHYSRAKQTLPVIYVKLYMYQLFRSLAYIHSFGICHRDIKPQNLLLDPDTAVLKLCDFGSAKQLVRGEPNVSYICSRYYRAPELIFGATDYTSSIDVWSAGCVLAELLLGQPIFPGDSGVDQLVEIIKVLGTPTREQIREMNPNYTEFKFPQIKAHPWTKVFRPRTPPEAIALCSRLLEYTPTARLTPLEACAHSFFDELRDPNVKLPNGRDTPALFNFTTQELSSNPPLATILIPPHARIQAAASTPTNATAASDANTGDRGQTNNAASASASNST
# [7] = Inhibition of Bcr-Abl T315 mutant at 10 uM
# [8] = biological target: Hepatocyte growth factor receptor (Homo sapiens) (UniProt P08581); test: Inhibition of c-Met at 10 uM
# [9] = biological target: Epidermal growth factor receptor (Homo sapiens) (UniProt P00533); test: Inhibition of EGFR at 10 uM
# [10] = biological target: Macrophage-stimulating protein receptor (Homo sapiens) (UniProt Q04912); test: Inhibition of Ron at 10 uM
# Chain of Macrophage-stimulating protein receptor (Homo sapiens) (Q04912 25-304 limits assumed): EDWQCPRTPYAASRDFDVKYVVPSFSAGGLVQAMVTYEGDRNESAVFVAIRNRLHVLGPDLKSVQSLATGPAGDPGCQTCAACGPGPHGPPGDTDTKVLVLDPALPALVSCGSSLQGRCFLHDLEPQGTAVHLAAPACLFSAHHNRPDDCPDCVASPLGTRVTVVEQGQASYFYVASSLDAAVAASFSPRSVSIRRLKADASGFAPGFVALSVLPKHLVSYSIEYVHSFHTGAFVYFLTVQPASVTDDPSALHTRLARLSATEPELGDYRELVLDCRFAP
# Chain of Macrophage-stimulating protein receptor (Homo sapiens) (Q04912 310-1400 limits assumed): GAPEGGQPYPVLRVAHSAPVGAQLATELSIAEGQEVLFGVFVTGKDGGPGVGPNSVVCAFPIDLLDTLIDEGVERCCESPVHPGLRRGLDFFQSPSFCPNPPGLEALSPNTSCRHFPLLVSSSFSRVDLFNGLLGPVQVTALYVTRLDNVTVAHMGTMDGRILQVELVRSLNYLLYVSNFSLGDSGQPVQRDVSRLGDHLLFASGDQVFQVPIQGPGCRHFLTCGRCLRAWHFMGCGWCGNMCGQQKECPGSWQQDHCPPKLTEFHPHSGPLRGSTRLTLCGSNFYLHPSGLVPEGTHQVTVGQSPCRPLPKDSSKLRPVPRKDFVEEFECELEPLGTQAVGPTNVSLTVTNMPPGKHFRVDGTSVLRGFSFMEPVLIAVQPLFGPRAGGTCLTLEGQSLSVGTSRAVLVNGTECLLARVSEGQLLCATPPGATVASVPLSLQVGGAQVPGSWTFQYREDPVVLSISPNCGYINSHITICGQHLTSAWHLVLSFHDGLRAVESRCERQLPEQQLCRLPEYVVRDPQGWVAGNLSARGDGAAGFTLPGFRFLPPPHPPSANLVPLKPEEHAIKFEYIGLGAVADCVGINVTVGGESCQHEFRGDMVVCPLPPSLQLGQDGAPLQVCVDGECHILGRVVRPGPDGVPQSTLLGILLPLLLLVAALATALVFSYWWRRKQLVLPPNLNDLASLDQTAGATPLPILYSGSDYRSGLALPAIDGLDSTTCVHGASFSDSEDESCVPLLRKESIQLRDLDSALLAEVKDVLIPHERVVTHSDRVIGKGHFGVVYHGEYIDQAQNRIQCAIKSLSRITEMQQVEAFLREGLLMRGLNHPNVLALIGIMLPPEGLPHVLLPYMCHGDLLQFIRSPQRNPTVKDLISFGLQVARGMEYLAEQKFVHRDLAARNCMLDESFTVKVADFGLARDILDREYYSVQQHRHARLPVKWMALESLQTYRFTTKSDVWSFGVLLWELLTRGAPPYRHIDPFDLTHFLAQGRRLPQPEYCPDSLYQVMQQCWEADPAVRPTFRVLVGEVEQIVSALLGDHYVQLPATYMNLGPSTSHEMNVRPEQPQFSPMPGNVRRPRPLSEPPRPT
# [11] = biological target: Proto-oncogene tyrosine-protein kinase Src (Homo sapiens) (UniProt P12931); test: Inhibition of Src at 10 uM
# Chain of Proto-oncogene tyrosine-protein kinase Src (Homo sapiens) (P12931 2-536 limits assumed): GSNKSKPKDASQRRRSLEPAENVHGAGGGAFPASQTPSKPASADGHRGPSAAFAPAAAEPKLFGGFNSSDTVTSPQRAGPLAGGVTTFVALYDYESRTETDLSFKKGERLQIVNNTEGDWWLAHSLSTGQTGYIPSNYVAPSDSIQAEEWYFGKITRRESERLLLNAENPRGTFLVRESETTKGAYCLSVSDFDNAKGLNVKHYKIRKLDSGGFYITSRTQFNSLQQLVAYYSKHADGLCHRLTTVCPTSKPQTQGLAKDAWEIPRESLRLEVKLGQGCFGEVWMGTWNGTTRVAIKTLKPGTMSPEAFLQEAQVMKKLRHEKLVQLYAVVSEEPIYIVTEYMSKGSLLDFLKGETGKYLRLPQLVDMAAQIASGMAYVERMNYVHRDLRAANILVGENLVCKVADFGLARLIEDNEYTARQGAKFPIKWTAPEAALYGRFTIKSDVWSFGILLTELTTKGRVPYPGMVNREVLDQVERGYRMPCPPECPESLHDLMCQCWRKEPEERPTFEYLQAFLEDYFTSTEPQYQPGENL
# [12] = biological target: Vascular endothelial growth factor receptor 1 (Homo sapiens, UniProt P17948); test: Inhibition of VEGFR1 by HTRF assay
# [13] = biological target: T2, Aurora kinase A (Homo sapiens) (UniProt O14965); test: Inhibition of Aurora A at 10 uM
# T2 sequence (whole entry): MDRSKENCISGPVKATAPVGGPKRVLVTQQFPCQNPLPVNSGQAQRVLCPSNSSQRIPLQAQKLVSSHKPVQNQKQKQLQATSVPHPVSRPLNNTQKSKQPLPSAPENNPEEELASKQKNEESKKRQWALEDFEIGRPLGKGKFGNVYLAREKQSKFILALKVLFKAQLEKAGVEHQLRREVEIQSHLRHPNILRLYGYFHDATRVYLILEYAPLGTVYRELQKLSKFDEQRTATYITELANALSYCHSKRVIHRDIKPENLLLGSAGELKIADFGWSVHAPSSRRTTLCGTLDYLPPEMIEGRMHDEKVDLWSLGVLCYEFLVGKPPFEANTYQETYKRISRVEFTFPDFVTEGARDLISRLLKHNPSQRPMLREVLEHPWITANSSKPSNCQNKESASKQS
# [14] = biological target: Bcr/Abl fusion protein (Homo sapiens) (UniProt P00519+P11274); test: Inhibition of Bcr-Abl at 10 uM; type: protein assay
# [15] = biological target: Cyclin-dependent kinase 1 (Homo sapiens) (UniProt P06493); test: Inhibition of Cdk1 at 10 uM
# Chain of Cyclin-dependent kinase 1 (Homo sapiens) (P06493 whole entry, looked up): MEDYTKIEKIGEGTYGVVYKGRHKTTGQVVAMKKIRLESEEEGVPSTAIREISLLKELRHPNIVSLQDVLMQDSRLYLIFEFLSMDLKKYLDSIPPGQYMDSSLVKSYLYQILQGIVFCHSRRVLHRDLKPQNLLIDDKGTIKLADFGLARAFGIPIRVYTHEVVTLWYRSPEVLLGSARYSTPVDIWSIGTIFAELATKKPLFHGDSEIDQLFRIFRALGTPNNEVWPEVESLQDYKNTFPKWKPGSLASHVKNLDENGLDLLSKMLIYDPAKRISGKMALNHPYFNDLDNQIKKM
# [16] = biological target: Insulin-like growth factor 1 receptor (Homo sapiens) (UniProt P08069); test: Inhibition of IGF1R at 10 uM
# [17] = biological target: Insulin receptor (Homo sapiens) (UniProt P06213); test: Inhibition of IR at 10 uM
# [18] = biological target: Receptor-type tyrosine-protein kinase FLT3 (Homo sapiens) (UniProt P36888); test: Inhibition of Flt3 at 10 uM
# [19] = biological target: T1, Vascular endothelial growth factor receptor 2; test: Inhibition of VEGFR2 by HTRF assay in presence of 2 uM ATP
# Summary of the method: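 HTRF kinase assay with KDR enzyme (3–4 ng) and biotinylated pGAT substrate. ATP added to start, 45 min at RT. Stopped with EDTA/KF buffer plus Eu-cryptate anti-phosphotyrosine antibody, 2 h RT, then HTRF read. IC50 from 10-point log concentration curves, mean of at least two duplicate runs.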
# [20] = biological target: Cyclin-dependent kinase 2 (Homo sapiens) (UniProt P24941); test: Inhibition of Cdk2 at 10 uM
# [21] = Inhibition of PKA at 10 uM
SMILES,inhibition [1] [%],inhibition [2] [%],inhibition [4] [%],inhibition [5] [%],inhibition [6] [%],inhibition [7] [%],inhibition [8] [%],inhibition [9] [%],inhibition [10] [%],inhibition [11] [%],IC50 [12] [nM],inhibition [13] [%],inhibition [14] [%],inhibition [15] [%],inhibition [16] [%],inhibition [17] [%],inhibition [18] [%],IC50 [19] [nM],inhibition [20] [%],inhibition [21] [%],other results
CC(C)(C)c1cccc(-n2cc(-c3ccccc3NCc3ccncc3)nn2)c1,< 30,< 30,< 30,< 30,< 30,< 30,< 30,< 30,< 30,< 30,250,< 30,< 30,< 30,< 30,< 30,< 30,270,< 30,< 30,IC50 [3]: 330 nM
c1ccc(-c2cn(-c3ccc4[nH]ncc4c3)nn2)c(NCc2ccncc2)c1,< 30,< 30,< 30,< 30,< 30,< 30,< 30,< 30,< 30,< 30,650,< 30,< 30,< 30,< 30,< 30,< 30,680,< 30,< 30,IC50 [3]: 2330 nM
FC(F)(F)c1ccc(-n2cc(-c3ccccc3NCc3ccncc3)nn2)cc1,< 30,< 30,< 30,< 30,< 30,< 30,< 30,< 30,< 30,< 30,660,< 30,< 30,< 30,< 30,< 30,< 30,590,< 30,< 30,IC50 [3]: 1920 nM
Fc1ccc(CNc2ccccc2-c2cn(-c3cccc(Cl)c3)nn2)cc1F,< 30,< 30,< 30,< 30,< 30,< 30,< 30,< 30,< 30,< 30,,< 30,< 30,< 30,< 30,< 30,< 30,,< 30,< 30,
Clc1ccc(-n2cc(-c3ccccc3NCc3ccncc3)nn2)cc1,< 30,< 30,< 30,< 30,< 30,< 30,< 30,< 30,< 30,< 30,130,< 30,< 30,< 30,< 30,< 30,< 30,390,< 30,< 30,IC50 [3]: 270 nM
FC(F)(F)c1cccc(-n2cc(-c3ccccc3NCc3cccnc3)nn2)c1,< 30,< 30,< 30,< 30,< 30,< 30,< 30,< 30,< 30,< 30,> 10000,< 30,< 30,< 30,< 30,< 30,< 30,> 10000,< 30,< 30,IC50 [3]: > 10000 nM
Cc1ccc(-n2cc(-c3ccccc3NCc3ccncc3)nn2)cc1C(F)(F)F,< 30,< 30,< 30,< 30,< 30,< 30,< 30,< 30,< 30,< 30,110,< 30,< 30,< 30,< 30,< 30,< 30,140,< 30,< 30,IC50 [3]: 180 nM
Cc1cc(-n2cc(-c3ccccc3NCc3ccncc3)nn2)ccc1C(F)(F)F,< 30,< 30,< 30,< 30,< 30,< 30,< 30,< 30,< 30,< 30,860,< 30,< 30,< 30,< 30,< 30,< 30,980,< 30,< 30,IC50 [3]: 2020 nM
Clc1cccc(-n2cc(-c3ccccc3NCc3ccc4c(c3)OCO4)nn2)c1,< 30,< 30,< 30,< 30,< 30,< 30,< 30,< 30,< 30,< 30,> 10000,< 30,< 30,< 30,< 30,< 30,< 30,> 10000,< 30,< 30,IC50 [3]: > 10000 nM
Clc1ccc(-n2cc(-c3ccccc3NCc3ccncc3)nn2)cc1Cl,< 30,< 30,< 30,< 30,< 30,< 30,< 30,< 30,< 30,< 30,650,< 30,< 30,< 30,< 30,< 30,< 30,630,< 30,< 30,IC50 [3]: 1470 nM
c1ccc(-c2cn(-c3ccc4ccccc4n3)nn2)c(NCc2ccncc2)c1,< 30,< 30,< 30,< 30,< 30,< 30,< 30,< 30,< 30,< 30,640,< 30,< 30,< 30,< 30,< 30,< 30,770,< 30,< 30,IC50 [3]: 1190 nM
FC(F)(F)c1cccc(-n2cc(-c3ccccc3NCc3ccnc4ccccc34)nn2)c1,< 30,< 30,< 30,< 30,< 30,< 30,< 30,< 30,< 30,< 30,210,< 30,< 30,< 30,< 30,< 30,< 30,160,< 30,< 30,IC50 [3]: 310 nM
O=C(Nc1cccc(C(F)(F)F)c1)c1nn[nH]c1NCc1ccncc1,,,,,,,,,,,,,,,,,,5000,,,Activity [3]: inactive
O=C(Nc1ccc(Cl)cc1)c1nn[nH]c1NCc1ccncc1,,,,,,,,,,,> 10000,,,,,,,> 10000,,,
O=C(Nc1ccc(C(F)(F)F)cc1)c1[nH]nnc1NCc1ccncc1,,,,,,,,,,,> 10000,,,,,,,> 10000,,,
O=C(Nc1cccc(Cl)c1)c1nn[nH]c1NCc1ccncc1,,,,,,,,,,,,,,,,,,5000,,,Activity [3]: inactive
